# High-throughput results as filed in PubChem.
# This is a sample that favours compounds with a hit; in the whole collection about 4.5% have one here.
# CHO parental Ca: counter-screen: ATP calcium response change in parental CHO cells. inhibition, % at 5.6 µM. actives 0.63% (n = 330,000). AID 463079. parental CHO-K1, ATP-induced calcium, Fluo-8 fluorescence;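 active = inhibition above that plate's mean sample inhibition plus 3 SD, cut at about 26% in these data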
#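 Material – parental CHO cells · Reagent – ATP stimulus · Compound – single nominal dose of 5.6 µM per compound · Detection – Fluo-8 fluorescence · Read-out basis – percent inhibition of calcium signal · Controls – ATP-challenged DMSO wells low, unchallenged DMSO wells high · Repeats – no replicates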
# OX1R antag-1: antagonists of human orexin 1 receptor | inhibition, % at 5 µM | actives 0.43% (n = 330,000) | CHO/OX1R cells, Fluo-8 calcium fluorescence, orexin A | O43613 | AID 434989;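 active = inhibition above its plate's threshold, mean inhibition of all tested compounds on the plate plus 3 SD, cut at about 37% in these data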
# TAAR1 agonist: agonists of human TAAR1 | CHO RD-HGA16 TAAR1, Fluo-8 calcium fluorescence; vehicle wells 0%, saturating PEA agonist 100% | activation, % at 3 µM | actives 0.99% (n = 360,000) | AID 624467;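 active = activation above the mean activation of all test compounds in the run plus 3 SD, cut at about 38% in these data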
# Target sequence (Q96RJ0 whole entry, looked up): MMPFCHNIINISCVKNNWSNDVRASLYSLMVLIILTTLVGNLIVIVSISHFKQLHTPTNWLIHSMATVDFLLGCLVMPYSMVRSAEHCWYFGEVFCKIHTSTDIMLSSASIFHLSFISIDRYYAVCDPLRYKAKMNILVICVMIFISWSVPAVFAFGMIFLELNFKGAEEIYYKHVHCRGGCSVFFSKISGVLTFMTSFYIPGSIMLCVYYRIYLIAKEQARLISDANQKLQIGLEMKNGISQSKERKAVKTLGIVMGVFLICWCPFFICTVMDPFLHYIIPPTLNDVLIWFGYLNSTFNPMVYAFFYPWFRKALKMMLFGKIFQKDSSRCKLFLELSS
#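 System: CHO-derived RD-HGA16 cells with stable Gα16 and human TAAR1 / Times: 17-24 h plating, Fluo-8 75 min 37 °C, 30 min RT / Technique: calcium-sensitive Fluo-8 signal, excitation 470-495, emission 515-575 nm / Measure: % activation relative to PEA EC100 response / Benchmarks: DMSO and PEA EC100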
# OX1R antag-2: OX1R (human) antagonism; AID 485270; O43613; actives 1.8% (n = 330,000); inhibition, % at 6.6 µM; OX1R-expressing cells, FRET antagonist read-out; in the data active = inhibition mostly above about 38%, no sharp cut-off; inactive = mostly below about 40%
# GPR7 antagonist: human neuropeptides B/W receptor 1 antagonism | inhibition, % at 4.4 µM | GPR7-expressing cells, fluorescence antagonist assay | actives 1.1% (n = 290,000); in the data active = inhibition above about 16%, passing the limit was not always enough;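 also: cells stimulated with the agonist NPW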
# Target sequence (P48145 whole entry, looked up): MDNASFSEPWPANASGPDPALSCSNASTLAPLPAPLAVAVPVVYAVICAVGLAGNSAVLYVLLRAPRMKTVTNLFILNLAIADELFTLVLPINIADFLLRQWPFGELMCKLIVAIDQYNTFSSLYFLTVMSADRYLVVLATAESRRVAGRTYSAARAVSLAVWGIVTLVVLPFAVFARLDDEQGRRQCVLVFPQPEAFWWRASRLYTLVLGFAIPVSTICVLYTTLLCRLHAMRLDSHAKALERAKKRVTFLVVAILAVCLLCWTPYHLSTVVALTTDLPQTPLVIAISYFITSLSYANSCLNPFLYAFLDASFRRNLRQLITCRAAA
# TAAR1 antagonist: human TAAR1 antagonism | Q96RJ0 | CHO RD-HGA16 TAAR1, Fluo-8 calcium fluorescence, antagonist | inhibition, % at 3 µM | actives 1.5% (n = 360,000);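 active = inhibition above a per-plate cutoff, the mean inhibition of test compounds on that plate plus 3 SD, cut at about 49% in these data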
#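 System: RD-HGA16 CHO cells with stable hTAAR1 and Gα16 | Probe or stimulus: EC80 β-phenethylamine stimulus | Dosing: 3 µM, single point | Times: Dye loading 75 min at 37 °C, then 30 min room temperature | Measured by: Fluo-8 calcium-sensitive fluorescence | Read-out basis: % inhibition of agonist calcium response | Replicates: n of 1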
# Hits are given with their value; n = inactive; x = no result given; ! = not active in a repeat.
SMILES,CHO parental Ca,OX1R antag-1,TAAR1 agonist,OX1R antag-2,GPR7 antagonist,TAAR1 antagonist
O=C(Nc1ncccn1)c1ccc([N+](=O)[O-])cc1[N+](=O)[O-],n,n,n,73,x,n
Cc1cc(N/N=C/c2ccc([N+](=O)[O-])o2)nc2ccccc12,n,n,n,42.4,n,n
CCN=C1SC(C(=O)Nc2ccc(OC)cc2)CC(=O)N1CC (centres undefined),n,n,n,n,n,54.6
Cc1ccc(S(=O)(=O)NNC(=O)Nc2ccc(Cl)c(Cl)c2)cc1,n,n,n,194,n,n
COc1cc(OC)cc(C(=O)N[C@H](C(=O)NCc2ccc(F)cc2)C(C)C)c1,n,n,n,n,n,n
O=C(Nc1ncc([N+](=O)[O-])s1)c1ccc2c(c1)OCO2,29,n,n,n,n,n
C/C(Nc1ccccc1C(F)(F)F)=C1/CCOC1=O,n,n,n,n,n,n
O=C(Nc1ncccn1)c1ccc([N+](=O)[O-])o1,n,n,n,41.1,n,n
C=CC[C@@H](CC(=O)OC(C)(C)C)C(=O)OC[C@@H]1CCCN1C(=O)[C@@H](CC=C)CC(=O)N[C@@H](CO)Cc1ccccc1,n,n,n,n,x,n
CCO[C@@H]1OC(C(=O)NCc2ccccc2)=C[C@H](c2csc3ccccc23)[C@H]1CCCO,n,n,n,n,n,54
COc1ccc(C2=NS(=O)(=O)N(C)C(C(=O)Nc3ccc(C(C)=O)cc3)=C2)cc1OC,n,n,n,n,n,53.1
Cc1ccc(S(=O)(=O)N2CCCCC2)cc1NCC(=O)Nc1ccc(Br)cc1F,x,x,n,x,x,57.0
CN(C)C(CNC(=O)CCNC(=O)c1ccc(Cl)cc1)c1ccco1 (centres undefined),n,n,n,n,x,n
Cc1nn(-c2ccccc2)c(Cl)c1CN(C(=O)CCl)c1cccc2ccccc12,n,n,n,n,32,50
COc1ccc(-c2sc3ccccc3c2-c2ccc(OCCN(C)C)cc2)cc1,50,70,n,n,x,n
CC(=O)N1CCN(c2nc3ccc([N+](=O)[O-])cc3s2)CC1,n,n,n,54.4,n,n
C=CCNC(=O)c1c(CS(=O)(=O)c2ccccc2)noc1C(=O)NCc1ccccc1,n,n,n,n,x,n
CCOC(=O)[C@@H]1[C@H]2COc3ccccc3[C@H]2N2C(=O)N(c3ccc(C(F)(F)F)cc3)C(=O)[C@]12C,46.0,n,n,n,n,n
CC(=O)c1sc(N/N=C/c2cccc(O)c2)nc1C,n,n,n,n,n,n
C=CC[C@]12C[C@@]3(O[C@H](c4ccc(C(F)(F)F)cc4)N=C3C[C@H](c3ccc(OC)cc3)[C@H]1C)N(Cc1ccncc1)C2=O,x,x,n,x,x,n
CCN(C(=O)CSc1nc2ccc([N+](=O)[O-])cc2s1)C1CCS(=O)(=O)C1 (centres undefined),n,n,n,68,n,n
CCOC(=O)Cn1cnc2c(cnn2-c2ccccc2)c1=O,n,n,n,n,n,n
CC1(C)N([O-])C(c2cccs2)=C[N+]1=O,29,n,n,n,n,n
CC1=CCC(/C=N\Nc2nnc3c(n2)[nH]c2ccccc23)CC1 (centres undefined),n,n,x,55,n,x
CCOC(=O)C1=C(C)N2C(=C(C#N)[C@@H]1c1ccc(C(=O)OC)cc1)SC[C@@]2(O)C(C)(C)C,n,n,n,53,n,n
SMILES,CHO parental Ca,OX1R antag-1,TAAR1 agonist,OX1R antag-2,GPR7 antagonist,TAAR1 antagonist
CC(C)N(Cc1nc(-c2ccccc2)no1)C(=O)CN(C)S(=O)(=O)c1ccccc1,n,n,n,n,n,n
CC1=C([N+](=O)[O-])C(c2ccccc2Cl)NC(=O)N1C (centres undefined),n,n,n,n,n,n
Cc1sc2ncnc(NCC(C)(C)N3CCOCC3)c2c1C,n,n,n,82.1,n,n
CCCCCCn1cc(CN2CC(N(C)C)CS2(=O)=O)nn1 (centres undefined),x,x,n,x,x,n
CN(C(=O)c1cc(-c2cccs2)nn1-c1ccccc1)C1CCS(=O)(=O)C1 (centres undefined),x,x,n,x,x,n
CC(C)NC(=O)C1(C)CCCN1Cc1csc2ccccc12 (centres undefined),x,x,n,x,x,n
CCN(CC(=O)Nc1ccc(NC(C)=O)cc1)C(=O)c1oc2ccccc2c1C,n,n,n,n,x,n
CCCCN1C(=O)C(CC(=O)NCc2ccco2)CC(C(=O)N(C)C)=C1C (centres undefined),x,x,n,x,x,n
COc1cccc(N2C(=O)CC(Nc3ccc(N4CCOCC4)cc3)C2=O)c1 (centres undefined),n,n,x,39.2,n,x
C/C(=N/OC(=O)c1ccc(C)cc1)c1ccc(N2C(=O)C3CCCCC3C2=O)cc1 (centres undefined),n,n,n,n,n,66.0
O=C1[C@H]2[C@@H](c3ccccc3)N[C@]3(CCCN(Cc4ccc(Cl)cc4)C3=O)[C@H]2C(=O)N1Cc1ccccc1,x,x,n,x,x,n
O=C(Nc1ccccc1)c1cc([N+](=O)[O-])ccc1NCc1cccnc1,n,n,n,n,n,n
O=C(O)c1cccc(Nc2nc(-c3ccccc3)nc3ccccc23)c1,n,n,n,n,n,n
C=COCCNC(=S)N1CCOCCOCCN(C(=S)NCCOC=C)CCOCCOCC1,n,n,n,n,n,n
Cc1ccc(NC(=O)Nc2cccc([N+](=O)[O-])c2)cc1F,n,n,n,n,30,n
CC1CN(S(=O)(=O)c2cc(C(=O)NCc3ccncc3)ccc2Cl)CC(C)O1 (centres undefined),n,n,n,n,x,n
CCc1ccc(C(c2c(C)nn(-c3ccccc3)c2N)c2c(C)nn(-c3ccccc3)c2N)cc1,n,n,n,n,n,n
C=CCn1c(COc2cccc(C)c2)nnc1SCn1nnc2ccccc2c1=O,n,n,n,n,n,n
Cc1cc(-c2ccco2)c(C#N)c2nc3ccccc3n12,n,n,n,100,n,n
CC(C)CNC(=S)N1CCC(c2nc(-c3ccc(F)cc3)no2)CC1,48,n,n,n,n,n
Fc1ccc2[nH]c3c(NCc4ccccc4)ncnc3c2c1,70.0,n,n,59.1,n,n
CC1=NC(C)(C)Cc2ccccc21,n,n,n,n,n,n
NS(=O)(=O)c1ccc(CCNC(=O)COC(=O)/C=C/c2ccccc2Cl)cc1,n,n,41.5,n,n,n
CCOc1ccccc1CNc1ncnc2ccc(-c3c(C)noc3C)cc12,n,n,n,33.1,x,n
CCOc1ccc(C(=O)NCCC(=O)N2CCC3(CC2)NCCc2[nH]cnc23)cc1,n,n,n,n,n,n
CC1C(=O)N(Cc2cn(CCC3OCCO3)nn2)CCS(=O)(=O)N1Cc1ccc(-c2ccc(Cl)cc2)cc1 (centres undefined),x,x,n,x,x,52
